Source: PubChem (several laboratories)
ATG4B inhibitor – blocks human ATG4B protease cleavage of LC3 substrate. ATG4B cleavage of LC3-PLA2, NBD-HPC fluorescence, 1 h. inhibition, % at 8.33 µM. Q9Y4P1. actives 0.51% (n = 340,000); in the data active = inhibition above about 40%
Target sequence (Q9Y4P1 whole entry, looked up): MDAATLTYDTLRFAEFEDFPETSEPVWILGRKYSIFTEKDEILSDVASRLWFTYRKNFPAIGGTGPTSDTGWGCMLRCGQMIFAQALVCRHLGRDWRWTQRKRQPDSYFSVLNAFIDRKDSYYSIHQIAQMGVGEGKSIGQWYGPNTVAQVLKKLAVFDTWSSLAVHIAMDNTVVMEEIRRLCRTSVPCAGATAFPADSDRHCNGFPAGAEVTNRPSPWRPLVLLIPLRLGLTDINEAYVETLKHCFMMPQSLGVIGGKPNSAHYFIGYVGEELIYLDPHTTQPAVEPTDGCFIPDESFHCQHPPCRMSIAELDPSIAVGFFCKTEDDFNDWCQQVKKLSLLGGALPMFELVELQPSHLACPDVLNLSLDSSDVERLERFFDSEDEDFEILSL
LANA-H2A inh – blocks KSHV LANA binding to histone H2A/H2B | Q9QR71 | cell-free LANA-H2A/H2B peptide, fluorescence polarization | actives 0.6% (n = 320,000) | inhibition, % (concentration not given with the values); in the data active = inhibition mostly above about 10%, no sharp cut-off; inactive = mostly below about 6.7%
HDAC3 inh – inhibitors of human histone deacetylase 3; O15379; recombinant HDAC3, fluorogenic peptide/trypsin coupled, fluorescence; inhibition, % at 8.3 µM; actives 0.15% (n = 320,000); in the data active = inhibition above about 26%, passing the limit was not always enough; inconclusive = no clear call, values can overlap the other calls
HKDC1 inhibitor – blocks human hexokinase HKDC1 activity; Q2TB90; AID 493160; inhibition, % at 20 µM; actives 0.16% (n = 340,000); recombinant HKDC1, G6PDH/diaphorase resazurin coupled fluorescence;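 active = inhibition above about 35% when tested at 20 µM, limit read from the data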
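System: Recombinant HKDC1 hexokinase | Amount: HKDC1 at 5 µg/mL | Reagent: Glucose with 1 mM ATP | Doses: Single 20 µM dose | Incubation: Reaction time 90 min, room temperature, protected from light | Signal: Coupled resazurin fluorescence, excitation 525 nm, emission 613 nm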
Bfl-1 A1 inh – inhibitors of the anti-apoptotic protein A1, read as caspase activation | AID 2462 | MEF A1-2A-BIM cells, Caspase-Glo 3/7 luminescence, 3 h; percent of clofoctol response, vehicle zero | caspase activation, % (test concentration not listed) | actives 0.066% (n = 330,000);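 active = over half of replicate activation scores above 10%, or exactly half above 10 with the replicate mean above 10; inconclusive = replicate mean below 10 yet half the replicates above 10; inactive = over half of replicates below 10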
AI-2 QS modul – modulators of Vibrio harveyi AI-2 quorum sensing system. Vibrio harveyi JMH597 AI-2 luminescence/OD600 ratio, 9 h; stronger effect = lower value; strain lacks LuxN and CqsS sensors; 0 = neutral-control median. activity change, % at 7.5 µM. actives 0.4% (n = 300,000); in the data active = activity change below about -75%, passing the limit was not always enough; inconclusive = no clear call, values can overlap the other calls;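 also: luminescence divided by OD600 gain over 9 h not by final OD600 alone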
HKDC1 act conf2 – confirmation of human HKDC1 activators. shares compounds with HKDC1 inhibitor. actives 14% (n = 740). recombinant HKDC1, G6PDH/diaphorase resazurin fluorescence; stronger effect = lower value. inhibition, % at 20 µM;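 active = inhibition at or below a set negative limit, negative inhibition meaning the enzyme was activated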
Hits are given with their value; . = inactive; ? = inconclusive; / = no result shown; + = active, no number; ! = not confirmed by another sample. Compounds with a hit are over-represented: about 1.8% of the library has one in this group of screens.

SMILES	ATG4B inhibitor	LANA-H2A inh	HDAC3 inh	HKDC1 inhibitor	Bfl-1 A1 inh	AI-2 QS modul	HKDC1 act conf2
C=CC[C@@H](CC(=O)N[C@H](CO)Cc1ccccc1)C(=O)N[C@H](COC(=O)[C@H](CC=C)CC(=O)OC(C)(C)C)Cc1c[nH]c2ccccc12	.	/	/	.	/	/	/
O=C(N=Nc1c(O)[nH]c2ccc([N+](=O)[O-])cc12)c1ccccc1Cl	.	.	.	.	.	.	/
O=S(=O)(c1cccc(COc2ccc(Cl)cc2Cl)c1)N1CCOCC1	.	.	.	39	.	.	.
C=C1/C=C(\C)C(C)(O)CC(O)CC(=O)C(O)C(O)C(C)CC(C)OC(=O)/C(C)=C/CC/C=C/C(OC)C(O)CC(C)C1 (stereo not given)	.	.	.	.	.	/	/
C=CCNC(=S)N/N=C(\C)c1ccccn1	.	.	.	.	.	.	.
Cc1cc(C)n2cc(CSc3nnc(-c4ccccc4)c(-c4ccccc4)n3)nc2n1	.	/	/	38	/	/	.
O=C(Nc1ccc(F)cc1F)c1ccc2c(c1)[nH]c(=O)n2Cc1ccc(F)cc1	.	.	.	.	.	.	/
COC(=O)c1cc2c(n1S(=O)(=O)c1ccc(C)cc1)C(=O)C(=O)c1[nH]cc(C(=O)OCc3ccccc3)c1-2	.	/	/	.	/	/	/
COc1ccc(NS(=O)(=O)c2ccc(N3C(=O)CCC3=O)cc2)cc1	.	.	.	.	.	.	/
COC(=O)CCC(=O)OC1(C)C(=O)C2=CN(Cc3ccccc3)C(c3ccc(OC)cc3)=CC2=C(Br)C1=O (stereo not given)	.	.	.	43	.	.	.
C=CC(=O)N1C/C(=C/c2ccc(Cl)cc2)C(=O)/C(=C\c2ccc(Cl)cc2)C1	.	/	/	45	/	/	.
CCOC(=O)C(C(=O)OCC)c1cc(Br)c2noc3c2c1C(=O)c1ccccc1-3	.	.	.	54	10	.	.
O=C(CN1CSCC1=O)N1CCN(S(=O)(=O)c2cccc(F)c2)CC1	.	.	.	.	.	/	/
NC(=O)c1ccc(-c2nnn(CC(=O)Nc3cccc(S(=O)(=O)N4CCCC4)c3)n2)cc1	.	.	.	.	.	/	/
Cc1cccc(N=C2NN=C(c3ccccc3F)CS2)c1C	.	.	.	.	.	.	/
Cc1cc2c(N)cccc2nn1	.	.	?	35	.	.	.
O=C1C(Cl)=C(N2CCC(C(=O)O)CC2)C(=O)c2ccccc21	.	.	/	50	.	.	.
O=C1CCC(C(=O)OCc2cc(Cl)ccc2OC(F)F)N1 (stereo not given)	.	.	.	.	.	.	/
CC(CC(=O)c1ccc(F)cc1)N1CCN(c2ccccc2)CC1 (stereo not given)	.	/	/	.	/	/	/
Cc1cn(CC(=O)NCCNc2ccc([N+](=O)[O-])cn2)c(=O)[nH]c1=O	.	/	/	.	/	/	/
O=C(NNC(=S)Nc1ccc(Cl)c(Cl)c1)c1ccccn1	.	.	.	.	.	?	-74
COC(=O)CCC(=O)OC1(C)C(=O)C2=CN(CC3CC3)C(c3ccc(OC)cc3)=CC2=C(Br)C1=O (stereo not given)	.	.	.	37	.	.	.
COC(=O)[C@@]1(Cc2ccccc2)[C@H]2C(=O)N(C)C(=O)[C@H]2[C@H]2CN(C)C(=NCc3ccccc3)N21	.	/	/	.	/	/	/
COc1cc2c(C#N)c(N3CCc4ccccc4C3)nc(N)c2c(N)n1	.	.	.	41	.	.	.
CCC(=O)Nc1ccc(C(=O)OCc2ccc(Cl)c(Cl)c2)cc1	.	.	.	.	.	.	/
SMILES	ATG4B inhibitor	LANA-H2A inh	HDAC3 inh	HKDC1 inhibitor	Bfl-1 A1 inh	AI-2 QS modul	HKDC1 act conf2
COc1ccc2cc(CCNC(=O)c3ccc(S(=O)(=O)N4CCCC4)cc3)c(=O)[nH]c2c1	.	.	.	.	.	.	.
COc1ccc(C2=NNC(=Nc3cc(S(=O)(=O)N(C)C)ccc3C)SC2)c(OC)c1	.	.	.	.	.	.	-120
C=CC(=O)N1C/C(=C/c2ccccc2)C(=O)/C(=C\c2ccccc2)C1	.	/	/	38	/	/	.
O=C(COc1ccc(Br)cc1)N(CCO)CCO	.	.	.	.	.	.	/
COc1ccc(Cl)cc1NS(=O)(=O)c1cccc(C(=O)N2CC(C)OC(C)C2)c1 (stereo not given)	.	.	.	.	.	/	/
CC1(OC(=O)CCc2ccccc2)C(=O)C=C2C=C(c3ccc(C#N)cc3)N(Cc3ccccc3)C=C2C1=O (stereo not given)	.	.	.	36	.	.	.
NS(=O)(=O)c1ccc(N/N=C/c2ccc(O)c(O)c2O)c([N+](=O)[O-])c1	.	/	/	36	/	/	.
Cn1c(Cn2c(=O)sc3ccccc32)nnc1SCC(=O)NC1CCCCC1	.	.	.	.	.	.	/
CC(C)OCCCNc1nc(Cl)nc2c1cnn2C	.	/	/	.	/	/	/
CCCC(NC(=O)Cc1c(C)c2cc3c(C)c(C)oc3c(C)c2oc1=O)C(=O)N[C@@H](Cc1ccccc1)C(=O)O (stereo not given in full)	.	.	.	52	.	.	.
Cc1ccc(N=C2C(=S)N(c3ccc(C)cc3)C(=N)N2/N=C/c2ccc(Cl)cc2)cc1	.	.	.	.	.	.	-45
CCOC(=O)c1cc(-c2ccc(/C=C3/C(=O)N(c4ccc(C(=O)O)cc4)N=C3C)o2)ccc1Cl	.	.	.	43	.	.	.
O=C(OCC(=O)N1CCN(C(=O)c2ccco2)CC1)c1cc(-c2ccccc2)nc2ccccc12	.	.	.	37	.	.	.
C=CCN(c1ccc(Cl)cc1)S(=O)(=O)c1cccc(C(=O)O)c1	.	.	.	.	.	.	/
O=C(CN1CCCCCC1)N/N=C/c1cccs1	.	.	.	.	.	.	/
COC(=O)c1ccccc1NC1=C/C(=N\S(=O)(=O)c2cccs2)c2ccccc2C1=O	.	.	.	39!	.	.	.
CC(=O)c1cc(Cl)ccc1OCc1cccc(S(=O)(=O)N2CCOCC2)c1	.	.	.	.	.	.	/
Cc1ccc(S(=O)(=O)/N=C2\C=C(Nc3cccc(C(=O)O)c3)C(=O)c3ccccc32)c(C)c1	.	.	.	39	.	.	.
NC(=NCCCCCCN=C(N)/N=C(\N)Nc1ccc(Cl)cc1)/N=C(\N)Nc1ccc(Cl)cc1	.	.	.	53!	.	.	.
O=C(O)c1cc(O)c2c(c1)C(=O)c1cccc(O)c1C2=O	.	.	.	40	.	.	.
O=C(CSc1n[nH]c(=O)[nH]c1=O)Nc1ccc2c(c1)C(=O)c1ccccc1C2=O	.	.	.	52	.	.	.
C#CC(C)OC(=O)C(C)NC(=O)c1ccccc1 (stereo not given)	.	.	.	.	.	.	/
COc1ccc(NC(=O)Cc2c[nH]c3ccccc23)cc1S(=O)(=O)N1CCCCC1	.	.	.	49	.	.	-35
Cc1ccc(S(=O)(=O)/N=C2\C=C(Nc3cccc(C(=O)O)c3)C(=O)c3ccccc32)cc1	.	.	.	45	.	.	.
O=NNc1nc2ccccc2n1Cc1ccccc1	.	.	.	.	.	.	-44
O=C(O)c1cc(O)c2c(c1)[C@@H]([C@H]1c3cc(C(=O)O)cc(O)c3C(=O)c3c(O[C@@H]4O[C@H](CO)[C@@H](O)[C@H](O)[C@H]4O)cccc31)c1cccc(OC3O[C@H](CO)[C@@H](O)[C@H](O)[C@H]3O)c1C2=O (stereo not given in full)	.	19	.	83	.	.	.
Clc1ccc(N=c2ssnc2Cl)nc1	.	.	.	.	.	.	-80
O=C(COc1ccccc1C(=O)NCC1CCCO1)Nc1ccc(Br)cc1 (stereo not given)	.	.	.	.	.	.	/
CC(C)CN1C=C2C(=O)C(C)(OC(=O)CCc3ccccc3)C(=O)C=C2C=C1c1ccc(C#N)cc1 (stereo not given)	.	.	.	.	.	.	/
Cc1ccc(Sc2nnc(-c3ccccc3)cc2C#N)cc1	.	.	.	.	.	.	/
